Screens from PubChem BioAssay.
The list is not random: actives were taken first. Their share in the collection is about 3.4%.
A3G deaminase – APOBEC3G DNA deaminase inhibitors, primary screen, biochemical, fluorescence, single-stranded DNA substrate, uHTS. DNA dC->dU-editing enzyme APOBEC-3G (Homo sapiens), Q9HC16. recombinant A3G, ssDNA deamination FAM/TAMRA fluorescence. inhibition, % at 20 µM. actives 0.28% (n = 330,000). AID 493012, 2011;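 active = inhibition of at least 40% at 20 µM, with no more than 30% in the related APOBEC3A deaminase screen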
Arrestin-AP2 inh – inhibitors of beta-arrestin/AP2 binding, primary screen, biochemical, GPCR trafficking, flow cytometry; actives 0.31% (n = 340,000); FITC-arrestin peptide / GST-AP2 beads; AP2 beta2 appendage carries R879A mutation; inhibition, % at 10 µM;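 active = inhibition above a set limit, near 3 SD of compounds lacking own fluorescence, cut at about 54% in these data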
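System: GST-tagged AP2 beta2-adaptin appendage (R879A) on 4 µm glutathione beads / Reagent: FITC-arrestin peptide, 50 nM / Detection: HyperCyt-sampled flow cytometry, FL1 channel, ex 488/em 535 nm / Timing: 12 min plus 1 h, RT / Buffer or medium: PBS plus Tween 20 (0.05%) and BSA (0.1%)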
AHR act – AHR activators, primary screen, cell-based, luminescence, luciferase reporter, human. AID 2796, 2010. actives 2.5% (n = 320,000). Aryl hydrocarbon receptor (Homo sapiens), P35869. activation, % at 5 µM. AHR-responsive luciferase reporter cells; in the data active = activation above about 47%
Target sequence (P35869 whole entry, looked up): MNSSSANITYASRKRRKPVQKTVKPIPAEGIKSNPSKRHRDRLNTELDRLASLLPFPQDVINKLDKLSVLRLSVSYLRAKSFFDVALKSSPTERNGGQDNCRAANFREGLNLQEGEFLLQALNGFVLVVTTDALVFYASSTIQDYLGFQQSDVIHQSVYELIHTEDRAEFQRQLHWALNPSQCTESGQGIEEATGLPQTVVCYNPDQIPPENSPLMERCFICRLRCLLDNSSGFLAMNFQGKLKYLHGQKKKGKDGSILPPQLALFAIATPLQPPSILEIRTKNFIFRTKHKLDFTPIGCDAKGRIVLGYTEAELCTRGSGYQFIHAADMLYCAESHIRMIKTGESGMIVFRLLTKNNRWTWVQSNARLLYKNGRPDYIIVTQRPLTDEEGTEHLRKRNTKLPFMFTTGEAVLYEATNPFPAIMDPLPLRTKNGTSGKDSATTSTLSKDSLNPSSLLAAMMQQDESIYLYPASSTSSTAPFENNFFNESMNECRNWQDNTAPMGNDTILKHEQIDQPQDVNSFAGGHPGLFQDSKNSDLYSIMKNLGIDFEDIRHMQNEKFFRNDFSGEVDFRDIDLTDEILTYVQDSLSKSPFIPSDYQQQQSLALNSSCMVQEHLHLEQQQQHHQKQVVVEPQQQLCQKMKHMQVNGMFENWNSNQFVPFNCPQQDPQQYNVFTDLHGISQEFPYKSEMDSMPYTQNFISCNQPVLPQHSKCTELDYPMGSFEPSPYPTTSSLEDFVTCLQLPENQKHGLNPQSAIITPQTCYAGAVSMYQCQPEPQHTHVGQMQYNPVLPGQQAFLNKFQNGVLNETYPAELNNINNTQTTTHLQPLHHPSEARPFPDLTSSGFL
APOBEC3A inh – APOBEC3A ssDNA deaminase inhibitors, primary screen, selectivity assay for APOBEC3G inhibitor project, biochemical, FAM/TAMRA oligo cleavage fluorescence. DNA dC->dU-editing enzyme APOBEC-3A (Homo sapiens), P31941. recombinant A3A, FAM/TAMRA ssDNA deamination fluorescence. inhibition, % at 20 µM. actives 0.41% (n = 330,000). AID 493011, 2011;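 active = at least 40% inhibition at 20 µM here, with at most 30% in a related deaminase screen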
UCH37 inh – inhibitors of human UCH37 deubiquitinase, primary screen, biochemical, Ub-AMC cleavage, fluorescence; AID 588478, 2011; Ubiquitin carboxyl-terminal hydrolase isozyme L5 (Homo sapiens), Q9Y5K5; inhibition, % (test concentration not listed); actives 0.33% (n = 330,000); purified proteasome/UCH37;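 active = mean inhibition over replicate wells above about 20%, limit read from the data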
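assay system = human UCH37 enzyme supplied as purified proteasome complex | amount = proteasome at 0.15 nM in the dispensed enzyme solution | schedule = 30 min compound-proteasome preincubation then 25 min substrate reaction, room temperature | measured by = fluorescence, ex 355 nm, em 460 nm | benchmarks = no-proteasome wells (full inhibition) and compound-free wells (no inhibition)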
PolyA inhibitor – polyadenylation inhibitors in yeast reporter cells, primary screen, luminescence, S. cerevisiae; S. cerevisiae SKY197-pL101 polyadenylation reporter, beta-gal luminescence; efflux-impaired pdr1/pdr3 knockout yeast; score 100 = 6 SD above DMSO; activity score, % at 12 µM; actives 0.02% (n = 300,000);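 active = lowest replicate activity score at least 50, where 100 means six control SD above control mean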;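 also: yeast exposed to compound for 9 h at 30 °C; higher score means more reporter readthrough which indicates perturbed polyadenylation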
A number is an active result; i = inactive; nt = not tested or not shown.

SMILES	A3G deaminase	Arrestin-AP2 inh	AHR act	APOBEC3A inh	UCH37 inh	PolyA inhibitor
CC1CC1c1ccc(/C=C(\C#N)C(=O)Nc2ccccc2Cl)o1 (configuration not stated)	i	i	50.2	i	i	i
CC(=NN=C(N)N)c1cccc([N+](=O)[O-])c1	nt	nt	nt	nt	i	nt
O=C(NC1CCc2ccccc21)c1cc(COc2cncc(Cl)c2)on1 (configuration not stated)	i	i	55	i	i	i
COc1ccc(-n2nc3cc(C)c(NC(C)=O)cc3n2)cc1	i	i	75	i	i	i
Cc1ccc(S(=O)(=O)NC2=C(N3CCN(Cc4ccccc4)CC3)C(=O)c3ccccc3C2=O)cc1	i	i	i	i	i	i
CC1(C)C2CC=C(C=NNC(=O)c3ccccc3Br)C1C2 (configuration not stated)	nt	nt	nt	nt	i	nt
Cc1cccc(N/C=C/C(=C(C#N)C#N)N(C)C)c1	i	i	48	i	i	i
O=C(CNc1ccccc1Cl)NN=C1CCCc2ccccc21	nt	nt	nt	nt	i	nt
O=C(Nc1cccc(-c2csc(Nc3ccc(Cl)cc3)n2)c1)c1cc([N+](=O)[O-])cc(C(F)(F)F)c1	i	i	56	i	i	i
COc1ccc(-c2cc3ccccc3cn2)cc1	i	i	51	i	i	nt
O=C(c1cccn2c(=O)c3cc(Cl)ccc3nc12)N1CCOCC1	i	i	91	i	i	i
CC(C)(C)C(=O)ON=C(N)COc1cccc(Cl)c1	nt	nt	nt	nt	i	nt
CC(NC(=O)C(=O)NN=Cc1ccccc1)c1ccccc1 (configuration not stated)	nt	nt	nt	nt	i	nt
CC(CC(=O)N(C(C)C)C(C)C)=NNC(=O)COc1ccc(Cl)cc1Cl	nt	nt	nt	nt	i	nt
Cc1ccc2nc(SCC(=O)N3CCN(C(=O)c4ccco4)CC3)[nH]c2c1	i	i	68	i	i	i
Clc1ccc(-c2csc(N3CCc4ccccc4C3)n2)cc1	i	i	52	i	i	i
C(=N\Nc1ncnc2sc3c(c12)CCC3)/c1cccs1	i	i	56.2	i	nt	i
O=c1[nH]c2ccccc2c2cn(-c3ccccc3)nc12	i	i	64	i	i	i
CC(=O)N(C1=C(N2CCOCC2)C(=O)c2ccccc2C1=O)c1ccc(C(=O)O)cc1	i	i	i	i	24	i
COc1ccc(-c2ccc(/C=C3/C(=N)N4C=CSC4=NC3=O)o2)c([N+](=O)[O-])c1	nt	i	49	nt	i	i
COc1ccc(NN=C(C#N)S(=O)(=O)c2nsc(C)c2C#N)cc1	nt	nt	nt	nt	i	nt
CC(=NNC(=O)c1cc(C)oc1C)c1ccc2ccccc2c1	nt	nt	nt	nt	i	nt
CC(=O)c1cccc(Nc2ncnc3ccc(Br)cc23)c1	i	i	73.6	i	i	i
O=C(Nc1nnc(-c2ccncc2)o1)C1CCCCC1	i	i	i	i	i	i
CCCCCCCCCCCCCCCC[n+]1cccc2ccccc21	i	i	i	i	88	nt
SMILES	A3G deaminase	Arrestin-AP2 inh	AHR act	APOBEC3A inh	UCH37 inh	PolyA inhibitor
O=C(Nc1ccc2c(c1)OCO2)N1CCN(c2ccc(F)cc2)CC1	i	i	58	i	i	i
O=C(CSc1nc2c([nH]c3ccccc32)c(=O)n1-c1ccccc1)NCC1CCCO1 (configuration not stated)	i	i	i	i	i	i
Cc1ccc(OCc2ccc(C(=O)O)o2)cc1C	i	i	nt	i	i	i
Cc1cc(C)c2nc(NC(=O)C3CC(=O)N(Cc4ccco4)C3)sc2c1 (configuration not stated)	i	i	i	i	i	nt
Cc1c(N2C(=O)c3cccc4cccc(c34)C2=O)c(=O)n(-c2ccccc2)n1C	i	i	i	i	i	i
CC(C)(C)c1csc(N/N=C/c2ccc(O)cc2)n1	i	i	72	i	nt	i
Cc1sc2nc(CSc3ccc([N+](=O)[O-])cc3)[nH]c(=O)c2c1C	i	nt	47.0	i	i	i
O=C(Nc1cc(C(F)(F)F)ccc1Cl)c1ccc(NC(=O)C(F)(F)F)cc1	i	i	75	i	i	i
COc1ccc(-c2nc(SCC(=O)Nc3nccs3)c(-c3ccc(Cl)cc3)[nH]2)cc1	i	i	72	i	i	i
CN=c1sc2ccccc2n1CC(O)c1ccccc1 (configuration not stated)	i	i	63	i	i	i
CCC(C)[C@@H](N)C(=O)NN=Cc1ccc2ncccc2c1 (some centres not stated)	nt	nt	nt	nt	i	nt
CCOC(=O)/C(C#N)=C/C=C1/C=CC=CN1C	i	i	i	i	20	i
O=[N+]([O-])c1cc2c(cc1C=Nn1c(-c3ccccc3)n[nH]c1=S)OCO2	nt	nt	nt	nt	i	nt
O=C(COC(=O)c1ccc(Br)cc1)NCc1ccccc1	i	i	i	i	i	i
COc1cccc(Nc2nc(-c3cccc(N4C(=O)c5ccccc5C4=O)c3)cs2)c1	i	i	i	i	i	i
O=C(N/N=C\c1ccc(-c2ccccc2[N+](=O)[O-])o1)C1COc2ccccc2O1 (configuration not stated)	i	i	65	i	nt	i
Cn1c(/C(C#N)=C(\O)c2cccc(F)c2)nc2ccccc21	i	i	63	i	i	i
CC(=NNC(=O)c1ccccc1C)c1ccc(NC(=O)c2cccs2)cc1	nt	nt	nt	nt	i	nt
O=C1/C(=C/c2cccnc2)CCc2c1[nH]c1ccccc21	i	i	73	i	i	i
Cc1cccc(Cl)c1OCCCn1ccnc1	i	i	58	i	i	i
COc1cccc(C(=O)O/N=C(\N)c2ccc(C)cc2)c1	i	i	68.4	i	i	i
Cc1cccc(C=NNC(=O)NC23CC4CC(CC(C4)C2)C3)n1	nt	nt	nt	nt	i	nt
O=C(NN=Cc1ccc[nH]1)c1ccncc1	nt	nt	nt	nt	i	nt
C(=N\Nc1nc2ccccc2s1)/c1cccs1	i	i	76	i	nt	i
CCc1cccc(NC(=O)Cn2ncn3c(cc4ccccc43)c2=O)c1	i	i	i	i	i	i
SMILES	A3G deaminase	Arrestin-AP2 inh	AHR act	APOBEC3A inh	UCH37 inh	PolyA inhibitor
Cn1cc(Cl)c(C(=O)NN=Cc2ccc(OS(=O)(=O)c3ccccc3)cc2)n1	nt	nt	nt	nt	i	nt
CCOc1nc(NCCO)nc(Nc2ccc([N+](=O)[O-])cc2)n1	i	i	i	i	nt	i
O=C1C(Cl)=C(NS(=O)(=O)c2ccc([N+](=O)[O-])cc2)C(=O)c2ccccc21	i	i	i	i	24	i
O=[N+]([O-])c1cccc(C(=Nc2ccc(Cl)cc2)NO)c1	i	i	67	i	i	i
Clc1ccc(-c2csc(Nc3cccnc3)n2)cc1	i	i	81.4	i	i	i
CCN1c2ccccc2N(C)C1(C)c1ccccc1 (configuration not stated)	nt	75	i	nt	i	nt
